According to ChEMBL document CHEMBL1128374, “Preparation and in vitro activities of ethers of [D-serine]8-cyclosporin” (J Med Chem, 1995):
Converted amounts (≈) assume the structure as drawn.

What was measured:
Type in all cases: functional
Mus musculus [1] = organism: Mus musculus; test: In vitro efficacy to suppress lymphocyte proliferation as measured by the incorporation of a labeled precursor ([3H]- thymidine) into DNA in Mixed Lymphocyte reaction (MLR).
Summary of the method: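 Cells from spleens of female CBA mice aged 8–10 weeks (ca. 5 x 10^5). Compounds made up at 20 mg/mL in 9:1 (v/v) ethanol/Tween 80, then diluted in saline before adding to medium. Four concentrations per compound across 1.8–1000 ng/mL, in triplicate cultures. IC50 is the calculated concentration giving 50% inhibition of proliferation. Cyclosporin A run in parallel as control.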

Mus musculus [2] = organism: Mus musculus; test: In vitro inhibition of interleukin-2 (IL-2) production induced by stimulating lymphocytes derived from mouse spleens with the […]; details: Spleen
Summary of the method: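 Compounds added with concanavalin A to the primary culture; supernatants collected at 48 h. IL-2 content measured by growth of IL-2-dependent CTLL cells, read as tritiated thymidine incorporation after 48 h. IC50 determined, with cyclosporin A run in parallel.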

Mus musculus [3] = organism: Mus musculus; test: In vitro efficacy on humoral immune response by Mishell-Dutton assay (MD).
Summary of the method: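 Spleen lymphocytes from female OF1 mice (ca. 10 x 10^6) cultured 3 days with sheep erythrocytes (ca. 30 x 10^6) and test compound. Cells then plated on agar with fresh erythrocytes; plaques form by complement lysis. Read-out is the count of antibody-producing plaque-forming cells. Cyclosporin A run in parallel.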

Compound | IC50 (Mus musculus [1]) | IC50 (Mus musculus [2]) | IC50 (Mus musculus [3])
C/C=C/C[C@@H](C)[C@@H](O)[C@H]1C(=O)N[C@@H](CC)C(=O)N(C)CC(=O)N(C)[C@@H](CC(C)C)C(=O)N[C@@H](C(C)C)C(=O)N(C)[C@@H](CC(C)C)C(=O)N[C@@H](C)C(=O)N2CC(=O)OC[C@@H]2C(=O)N(C)[C@@H](CC(C)C)C(=O)N(C)[C@@H](CC(C)C)C(=O)N(C)[C@@H](C(C)C)C(=O)N1C | 0.167 µg/mL (≈ 0.133 µM) | 0.024 µg/mL (≈ 0.0191 µM) | –
C/C=C/C[C@@H](C)[C@@H](O)[C@H]1C(=O)N[C@@H](CC)C(=O)N(C)CC(=O)N(C)[C@@H](CC(C)C)C(=O)N[C@@H](C(C)C)C(=O)N(C)[C@@H](CC(C)C)C(=O)N[C@@H](C)C(=O)N[C@H](COC/C=C/CO)C(=O)N(C)[C@@H](CC(C)C)C(=O)N(C)[C@@H](CC(C)C)C(=O)N(C)[C@@H](C(C)C)C(=O)N1C | 0.07 µg/mL (≈ 0.0543 µM) | – | 0.036 µg/mL (≈ 0.0279 µM)
C/C=C/C[C@@H](C)[C@@H](O)[C@H]1C(=O)N[C@@H](CC)C(=O)N(C)CC(=O)N(C)[C@@H](CC(C)C)C(=O)N[C@@H](C(C)C)C(=O)N(C)[C@@H](CC(C)C)C(=O)N[C@@H](C)C(=O)N[C@H](COCC#N)C(=O)N(C)[C@@H](CC(C)C)C(=O)N(C)[C@@H](CC(C)C)C(=O)N(C)[C@@H](C(C)C)C(=O)N1C | 0.01 µg/mL (≈ 0.00795 µM) | – | 0.023 µg/mL (≈ 0.0183 µM)
C/C=C/C[C@@H](C)[C@@H](O)[C@H]1C(=O)N[C@@H](CC)C(=O)N(C)CC(=O)N(C)[C@@H](CC(C)C)C(=O)N[C@@H](C(C)C)C(=O)N(C)[C@@H](CC(C)C)C(=O)N[C@@H](C)C(=O)N[C@H](COCC(C)(C)O)C(=O)N(C)[C@@H](CC(C)C)C(=O)N(C)[C@@H](CC(C)C)C(=O)N(C)[C@@H](C(C)C)C(=O)N1C | 0.05 µg/mL (≈ 0.0387 µM) | – | 0.078 µg/mL (≈ 0.0604 µM)
C/C=C/C[C@@H](C)[C@@H](O)[C@H]1C(=O)N[C@@H](CC)C(=O)N(C)CC(=O)N(C)[C@@H](CC(C)C)C(=O)N[C@@H](C(C)C)C(=O)N(C)[C@@H](CC(C)C)C(=O)N[C@@H](C)C(=O)N[C@H](COCC(=O)OC(C)C)C(=O)N(C)[C@@H](CC(C)C)C(=O)N(C)[C@@H](CC(C)C)C(=O)N(C)[C@@H](C(C)C)C(=O)N1C | 0.1 µg/mL (≈ 0.0758 µM) | – | 0.725 µg/mL (≈ 0.55 µM)
C/C=C/C[C@@H](C)[C@@H](O)[C@H]1C(=O)N[C@@H](CC)C(=O)N(C)CC(=O)N(C)[C@@H](CC(C)C)C(=O)N[C@@H](C(C)C)C(=O)N(C)[C@@H](CC(C)C)C(=O)N[C@@H](C)C(=O)N[C@H](COCCOCC(=O)OC(C)C)C(=O)N(C)[C@@H](CC(C)C)C(=O)N(C)[C@@H](CC(C)C)C(=O)N(C)[C@@H](C(C)C)C(=O)N1C | 0.05 µg/mL (≈ 0.0367 µM) | – | 0.078 µg/mL (≈ 0.0572 µM)
C/C=C/C[C@@H](C)[C@@H](O)[C@H]1C(=O)N[C@@H](CC)C(=O)N(C)CC(=O)N(C)[C@@H](CC(C)C)C(=O)N[C@@H](C(C)C)C(=O)N(C)[C@@H](CC(C)C)C(=O)N[C@@H](C)C(=O)N[C@H](COCC(=O)OC)C(=O)N(C)[C@@H](CC(C)C)C(=O)N(C)[C@@H](CC(C)C)C(=O)N(C)[C@@H](C(C)C)C(=O)N1C | 0.044 µg/mL (≈ 0.0341 µM) | – | 0.065 µg/mL (≈ 0.0504 µM)
C/C=C/C[C@@H](C)[C@@H](O)[C@H]1C(=O)N[C@@H](CC)C(=O)N(C)CC(=O)N(C)[C@@H](CC(C)C)C(=O)N[C@@H](C(C)C)C(=O)N(C)[C@@H](CC(C)C)C(=O)N[C@@H](C)C(=O)N[C@H](COCCC2OCCCO2)C(=O)N(C)[C@@H](CC(C)C)C(=O)N(C)[C@@H](CC(C)C)C(=O)N(C)[C@@H](C(C)C)C(=O)N1C | 0.12 µg/mL (≈ 0.09 µM) | – | 0.21 µg/mL (≈ 0.158 µM)
C/C=C/C[C@@H](C)[C@@H](O)[C@H]1C(=O)N[C@@H](CC)C(=O)N(C)CC(=O)N(C)[C@@H](CC(C)C)C(=O)N[C@@H](C(C)C)C(=O)N(C)[C@@H](CC(C)C)C(=O)N[C@@H](C)C(=O)N[C@H](COCCOCCOCCO)C(=O)N(C)[C@@H](CC(C)C)C(=O)N(C)[C@@H](CC(C)C)C(=O)N(C)[C@@H](C(C)C)C(=O)N1C | 0.47 µg/mL (≈ 0.348 µM) | – | 0.1 µg/mL (≈ 0.074 µM)
C/C=C/C[C@@H](C)[C@@H](O)[C@H]1C(=O)N[C@@H](CC)C(=O)N(C)CC(=O)N(C)[C@@H](CC(C)C)C(=O)N[C@@H](C(C)C)C(=O)N(C)[C@@H](CC(C)C)C(=O)N[C@@H](C)C(=O)N[C@H](COCCCCO)C(=O)N(C)[C@@H](CC(C)C)C(=O)N(C)[C@@H](CC(C)C)C(=O)N(C)[C@@H](C(C)C)C(=O)N1C | 0.094 µg/mL (≈ 0.0728 µM) | – | 0.09 µg/mL (≈ 0.0697 µM)
C/C=C/C[C@@H](C)[C@@H](O)[C@H]1C(=O)N[C@@H](CC)C(=O)N(C)CC(=O)N(C)[C@@H](CC(C)C)C(=O)N[C@@H](C(C)C)C(=O)N(C)[C@@H](CC(C)C)C(=O)N[C@@H](C)C(=O)N[C@H](COC/C=C/CBr)C(=O)N(C)[C@@H](CC(C)C)C(=O)N(C)[C@@H](CC(C)C)C(=O)N(C)[C@@H](C(C)C)C(=O)N1C | 0.09 µg/mL (≈ 0.0666 µM) | – | 0.24 µg/mL (≈ 0.178 µM)
C/C=C/C[C@@H](C)[C@@H](O)[C@H]1C(=O)N[C@@H](CC)C(=O)N(C)CC(=O)N(C)[C@@H](CC(C)C)C(=O)N[C@@H](C(C)C)C(=O)N(C)[C@@H](CC(C)C)C(=O)N[C@@H](C)C(=O)N[C@H](COCCOS(=O)(=O)c2ccc(C)cc2)C(=O)N(C)[C@@H](CC(C)C)C(=O)N(C)[C@@H](CC(C)C)C(=O)N(C)[C@@H](C(C)C)C(=O)N1C | 0.05 µg/mL (≈ 0.0353 µM) | 0.014 µg/mL (≈ 0.00988 µM) | –
C/C=C/C[C@@H](C)[C@@H](O)[C@H]1C(=O)N[C@@H](CC)C(=O)N(C)CC(=O)N(C)[C@@H](CC(C)C)C(=O)N[C@@H](C(C)C)C(=O)N(C)[C@@H](CC(C)C)C(=O)N[C@@H](C)C(=O)N[C@H](COC/C=C/COC(C)=O)C(=O)N(C)[C@@H](CC(C)C)C(=O)N(C)[C@@H](CC(C)C)C(=O)N(C)[C@@H](C(C)C)C(=O)N1C | 0.04 µg/mL (≈ 0.0301 µM) | – | 0.04 µg/mL (≈ 0.0301 µM)
C/C=C/C[C@@H](C)[C@@H](O)[C@H]1C(=O)N[C@@H](CC)C(=O)N(C)CC(=O)N(C)[C@@H](CC(C)C)C(=O)N[C@@H](C(C)C)C(=O)N(C)[C@@H](CC(C)C)C(=O)N[C@@H](C)C(=O)N[C@H](COCCOCCOCC(=O)OC(C)C)C(=O)N(C)[C@@H](CC(C)C)C(=O)N(C)[C@@H](CC(C)C)C(=O)N(C)[C@@H](C(C)C)C(=O)N1C | 0.35 µg/mL (≈ 0.249 µM) | – | 0.53 µg/mL (≈ 0.377 µM)
C/C=C/C[C@@H](C)[C@@H](O)[C@H]1C(=O)N[C@@H](CC)C(=O)N(C)CC(=O)N(C)[C@@H](CC(C)C)C(=O)N[C@@H](C(C)C)C(=O)N(C)[C@@H](CC(C)C)C(=O)N[C@@H](C)C(=O)N2CCCC[C@@H]2C(=O)N(C)[C@@H](CC(C)C)C(=O)N(C)[C@@H](CC(C)C)C(=O)N(C)[C@@H](C(C)C)C(=O)N1C | 0.029 µg/mL (≈ 0.0233 µM) | – | –
C/C=C/C[C@@H](C)[C@@H](O)[C@H]1C(=O)N[C@@H](CC)C(=O)N(C)CC(=O)N(C)[C@@H](CC(C)C)C(=O)N[C@@H](C(C)C)C(=O)N(C)[C@@H](CC(C)C)C(=O)N[C@@H](C)C(=O)N2COC[C@@H]2C(=O)N(C)[C@@H](CC(C)C)C(=O)N(C)[C@@H](CC(C)C)C(=O)N(C)[C@@H](C(C)C)C(=O)N1C | 0.118 µg/mL (≈ 0.0959 µM) | – | –
C=CCOC[C@H]1NC(=O)[C@H](C)NC(=O)[C@H](CC(C)C)N(C)C(=O)[C@H](C(C)C)NC(=O)[C@H](CC(C)C)N(C)C(=O)CN(C)C(=O)[C@H](CC)NC(=O)[C@H]([C@H](O)[C@H](C)C/C=C/C)N(C)C(=O)[C@H](C(C)C)N(C)C(=O)[C@H](CC(C)C)N(C)C(=O)[C@H](CC(C)C)N(C)C1=O | 0.088 µg/mL (≈ 0.0699 µM) | 0.115 µg/mL (≈ 0.0914 µM) | 0.032 µg/mL (≈ 0.0254 µM)
C/C=C/C[C@@H](C)[C@@H](O)[C@H]1C(=O)N[C@@H](CC)C(=O)N(C)CC(=O)N(C)[C@@H](CC(C)C)C(=O)N[C@@H](C(C)C)C(=O)N(C)[C@@H](CC(C)C)C(=O)N[C@@H](C)C(=O)N[C@H](COCCCO)C(=O)N(C)[C@@H](CC(C)C)C(=O)N(C)[C@@H](CC(C)C)C(=O)N(C)[C@@H](C(C)C)C(=O)N1C | 0.02 µg/mL (≈ 0.0157 µM) | – | 0.009 µg/mL (≈ 0.00705 µM)
C/C=C/C[C@@H](C)[C@@H](O)[C@H]1C(=O)N[C@@H](CC)C(=O)N(C)CC(=O)N(C)[C@@H](CC(C)C)C(=O)N[C@@H](C(C)C)C(=O)N(C)[C@@H](CC(C)C)C(=O)N[C@@H](C)C(=O)N2CCOC[C@@H]2C(=O)N(C)[C@@H](CC(C)C)C(=O)N(C)[C@@H](CC(C)C)C(=O)N(C)[C@@H](C(C)C)C(=O)N1C | 0.006 µg/mL (≈ 0.00482 µM) | 0.003 µg/mL (≈ 0.00241 µM) | –
C/C=C/C[C@@H](C)[C@@H](O)[C@H]1C(=O)N[C@@H](CC)C(=O)N(C)CC(=O)N(C)[C@@H](CC(C)C)C(=O)N[C@@H](C(C)C)C(=O)N(C)[C@@H](CC(C)C)C(=O)N[C@@H](C)C(=O)N[C@H](COCCN=[N+]=[N-])C(=O)N(C)[C@@H](CC(C)C)C(=O)N(C)[C@@H](CC(C)C)C(=O)N(C)[C@@H](C(C)C)C(=O)N1C | 0.11 µg/mL (≈ 0.0854 µM) | – | 0.087 µg/mL (≈ 0.0676 µM)
C=C1COC[C@@H]2C(=O)N(C)[C@@H](CC(C)C)C(=O)N(C)[C@@H](CC(C)C)C(=O)N(C)[C@@H](C(C)C)C(=O)N(C)[C@@H]([C@H](O)[C@H](C)C/C=C/C)C(=O)N[C@@H](CC)C(=O)N(C)CC(=O)N(C)[C@@H](CC(C)C)C(=O)N[C@@H](C(C)C)C(=O)N(C)[C@@H](CC(C)C)C(=O)N[C@@H](C)C(=O)N2C1 | 0.036 µg/mL (≈ 0.0283 µM) | 0.012 µg/mL (≈ 0.00944 µM) | –
C/C=C/C[C@@H](C)[C@@H](O)[C@H]1C(=O)N[C@@H](CC)C(=O)N(C)CC(=O)N(C)[C@@H](CC(C)C)C(=O)N[C@@H](C(C)C)C(=O)N(C)[C@@H](CC(C)C)C(=O)N[C@@H](C)C(=O)N2CC(OCC)OC[C@@H]2C(=O)N(C)[C@@H](CC(C)C)C(=O)N(C)[C@@H](CC(C)C)C(=O)N(C)[C@@H](C(C)C)C(=O)N1C (mixture of isomers) | 0.04 µg/mL | 0.01 µg/mL | –
